Laboratory results taken from ChEMBL document CHEMBL3351588, “Design, synthesis and biological evaluation of N-alkyl or aryl substituted isoindigo derivatives as potential dual cyclin-dependent kinase 2 (CDK2)/glycogen synthase kinase 3β (GSK-3β) phosphorylation inhibitors” (Eur J Med Chem, 2014).
The source made the active and inactive calls. No cut-off for these calls is given here.

Legend:
K562 [1] = test: Induction of apoptosis in human K562 cells assessed as late apoptotic cells level at 15 uM after 48 hrs by Annexin V-FITC/propidium iodide staining based flow cytometry (reference value: 0.54%); assay type: functional
In short: (§1)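 K562 cells exposed for 24 h or 48 h to 0, 5.0, 10.0, 15.0, 20.0 or 30.0 µM; vehicle DMSO 0.5% v/v. Cells stained with FITC-Annexin V, then counterstained with PI, and analysed by FACScan flow cytometry. Quadrants: Annexin V−/PI− viable; Annexin V+/PI− early apoptotic; Annexin V+/PI+ late apoptotic/necrotic.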

K562 [2] = test: Reduction in cyclin A protein expression in human K562 cells at 5 to 30 uM after 24 hrs by Western blotting method; assay type: functional, cell-based
K562 [3] = test: Induction of apoptosis in human K562 cells assessed as early apoptotic cells level at 30 uM after 48 hrs by Annexin V-FITC/propidium iodide staining based flow cytometry (reference value: 0.24%); assay type: functional; in short: as §1
K562 [4] = test: Induction of cell morphological changes in human K562 cells assessed as nuclear fragmentation at 5 to 30 uM after 24 hrs by Hoechst 33342/propidium iodide staining based inverted fluorescence microscopy; assay type: functional
In short: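 Cells treated for 24 h with 5.0–30.0 μM or with 0.5% DMSO, then collected and washed with PBS. Stained with Hoechst 33342 (5.0 μg/mL, 10 min, 37 °C), then with PI (10.0 μg/mL, 10 min, room temperature, dark). Nuclei scored by fluorescence microscopy as condensed/bright, fragmented, or PI-positive.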

K562 [5] = test: Induction of necrosis in human K562 cells after 48 hrs by Annexin V-FITC/propidium iodide staining based flow cytometry; assay type: functional, cell-based
K562 [6] = test: Induction of apoptosis in human K562 cells assessed as necrotic cells level at 20 uM after 48 hrs by Annexin V-FITC/propidium iodide staining based flow cytometry (reference value: 0.01%); assay type: functional; in short: as §1
K562 [7] = test: Induction of cell cycle arrest in human K562 cells assessed as reduction in accumulation at G2/M phase after 24 hrs by propidium iodide staining based flow cytometry; assay type: functional
K562 [8] = test: Induction of apoptosis in human K562 cells assessed as viable cells level at 5 uM after 24 hrs by Annexin V-FITC/propidium iodide staining based flow cytometry (reference value: 97.64%); assay type: functional; in short: as §1
K562 [9] = test: Induction of cell cycle arrest in human K562 cells assessed as accumulation at S phase at 20 uM after 24 hrs by propidium iodide staining based flow cytometry (reference value: 44.90%); assay type: functional
K562 [10] = test: Induction of apoptosis in human K562 cells assessed as late apoptotic cells level at 20 uM after 48 hrs by Annexin V-FITC/propidium iodide staining based flow cytometry (reference value: 0.54%); assay type: functional; in short: as §1
K562 [11] = test: Induction of apoptosis in human K562 cells assessed as early apoptotic cells level at 15 uM after 48 hrs by Annexin V-FITC/propidium iodide staining based flow cytometry (reference value: 0.24%); assay type: functional; in short: as §1
K562 [12] = test: Induction of apoptosis in human K562 cells assessed as late apoptotic cells level at 10 uM after 24 hrs by Annexin V-FITC/propidium iodide staining based flow cytometry (reference value: 0.79%); assay type: functional; in short: as §1
K562 [13] = test: Induction of apoptosis in human K562 cells assessed as early apoptotic cells level at 20 uM after 24 hrs by Annexin V-FITC/propidium iodide staining based flow cytometry (reference value: […]); assay type: functional
K562 [14] = test: Induction of apoptosis in human K562 cells assessed as late apoptotic cells level at 20 uM after 24 hrs by Annexin V-FITC/propidium iodide staining based flow cytometry (reference value: 0.79%); assay type: functional; in short: as §1
K562 [15] = test: Induction of apoptosis in human K562 cells assessed as late apoptotic cells level at 10 uM after 48 hrs by Annexin V-FITC/propidium iodide staining based flow cytometry (reference value: 0.54%); assay type: functional; in short: as §1
K562 [16] = test: Induction of apoptosis in human K562 cells assessed as necrotic cells level at 15 uM after 24 hrs by Annexin V-FITC/propidium iodide staining based flow cytometry (reference value: 0.0%); assay type: functional; in short: as §1
K562 [17] = test: Induction of apoptosis in human K562 cells assessed as viable cells level at 15 uM after 48 hrs by Annexin V-FITC/propidium iodide staining based flow cytometry (reference value: 99.21%); assay type: functional; in short: as §1
K562 [18] = test: Induction of cell cycle arrest in human K562 cells assessed as accumulation at G0/G1 phase at 30 uM after 24 hrs by propidium iodide staining based flow cytometry (reference value: 36.14%); assay type: functional
MGC-803 = test: Cytotoxicity against human MGC803 cells after 48 hrs by SRB assay; assay type: functional, cell-based; details: MGC-803, 48 h
In short: (§2)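 Cells seeded at 5 × 10³ per well and allowed to attach for 12 h, then exposed to a range of drug concentrations in their own medium for 48 h. Fixed with ice-cold TCA for 1 h at 4 °C, washed, then stained with 0.4% SRB for 30 min at room temperature. IC50 is the mean of three independent experiments.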

K562 [19] = test: Induction of apoptosis in human K562 cells assessed as necrotic cells level at 10 uM after 24 hrs by Annexin V-FITC/propidium iodide staining based flow cytometry (reference value: 0.0%); assay type: functional; in short: as §1
[20] = Cytotoxicity against human HCT116 cells after 48 hrs by SRB assay; assay type: functional, cell-based; details: HCT-116, 48 h; in short: as §2
K562 [21] = test: Induction of apoptosis in human K562 cells assessed as late apoptotic cells level at 15 uM after 24 hrs by Annexin V-FITC/propidium iodide staining based flow cytometry (reference value: 0.79%); assay type: functional; in short: as §1
K562 [22] = test: Induction of apoptosis in human K562 cells assessed as early apoptotic cells level at 5 uM after 48 hrs by Annexin V-FITC/propidium iodide staining based flow cytometry (reference value: 0.24%); assay type: functional; in short: as §1
K562 [23] = test: Induction of apoptosis in human K562 cells assessed as viable cells level at 5 uM after 48 hrs by Annexin V-FITC/propidium iodide staining based flow cytometry (reference value: 99.21%); assay type: functional; in short: as §1
K562 [24] = test: Induction of apoptosis in human K562 cells assessed as viable cells level at 10 uM after 24 hrs by Annexin V-FITC/propidium iodide staining based flow cytometry (reference value: 97.64%); assay type: functional; in short: as §1
K562 [25] = test: Induction of apoptosis in human K562 cells assessed as late apoptotic cells level at 5 uM after 48 hrs by Annexin V-FITC/propidium iodide staining based flow cytometry (reference value: 0.54%); assay type: functional; in short: as §1
K562 [26] = test: Induction of cell cycle arrest in human K562 cells assessed as accumulation at G0/G1 phase at 20 uM after 24 hrs by propidium iodide staining based flow cytometry (reference value: 36.14%); assay type: functional
K562 [27] = test: Induction of apoptosis in human K562 cells assessed as viable cells level at 15 uM after 24 hrs by Annexin V-FITC/propidium iodide staining based flow cytometry (reference value: 97.64%); assay type: functional; in short: as §1
K562 [28] = test: Induction of apoptosis in human K562 cells assessed as early apoptotic cells level at 5 uM after 24 hrs by Annexin V-FITC/propidium iodide staining based flow cytometry (reference value: […]); assay type: functional
K562 [29] = test: Induction of apoptosis in human K562 cells assessed as viable cells level at 20 uM after 48 hrs by Annexin V-FITC/propidium iodide staining based flow cytometry (reference value: 99.21%); assay type: functional; in short: as §1
K562 [30] = test: Induction of cell cycle arrest in human K562 cells assessed as accumulation at G2/M phase at 5 uM after 24 hrs by propidium iodide staining based flow cytometry (reference value: 18.96%); assay type: functional

## COc1ccc(N2C(=O)/C(=C3/C(=O)Nc4ccccc43)c3ccccc32)cc1
K562 [1]
  Activity: 2.2%
K562 [2]
  inhibition: Dose-dependent effect
K562 [3]
  Activity: 19.3%
K562 [4]
  Activity: Active
K562 [5]
  Activity: Dose-dependent effect
K562 [6]
  Activity: 0.51%
K562 [7]
  Activity: Dose-dependent effect
K562 [8]
  Activity: 96.21%
K562 [9]
  Activity: 56.34%
K562 [10]
  Activity: 11.56%
K562 [11]
  Activity: 2.1%
K562 [12]
  Activity: 2.45%
K562 [13]
  Activity: 14.44%
K562 [14]
  Activity: 12.65%
K562 [15]
  Activity: 1.39%
K562 [16]
  Activity: 0.01%
K562 [17]
  Activity: 95.68%
K562 [18]
  Activity: 25.43%
MGC-803
  IC50: 122 µM
K562 [19]
  Activity: 0.01%
[20]
  IC50: > 200 µM
K562 [21]
  Activity: 4.48%
K562 [22]
  Activity: 1.46%
K562 [23]
  Activity: 97.78%
K562 [24]
  Activity: 93.14%
K562 [25]
  Activity: 0.76%
K562 [26]
  Activity: 32.01%
K562 [27]
  Activity: 90.17%
K562 [28]
  Activity: 2.25%
K562 [29]
  Activity: 82.42%
K562 [30]
  Activity: 16.81%
